According to ChEMBL document CHEMBL2331496 (Eur J Med Chem, 2013):
Active and inactive are the calls of the source. No cut-off for these calls is given here.

Columns and labels:
293T = experiment: Inhibition of HIV1 NL4.3 CA-SP1 cleavage infected in 293T cells after 2 days by Western blot analysis; type: cell-based; conditions: Human immunodeficiency virus 1
[1] = Selectivity index, ratio of CC50 for human MAGIC-5B cells to IC50 for HIV1 NL4.3; type: functional
[2] = test system: Human immunodeficiency virus 1; experiment: Antiviral activity against HIV1 NL4.3 infected in 293T cells assessed as aberrant core at 5 ug/ml after 2 days by electron microscopic analysis; type: functional, organism-based
[3] = test system: Human immunodeficiency virus 1; experiment: Antiviral activity against HIV1 NL4.3 infected in 293T cells assessed as acentric core at 5 ug/ml after 2 days by electron microscopic analysis; type: functional, organism-based
[4] = Cytotoxicity against human MAGIC-5B cells after 48 hrs by MTT assay; type: cell-based
[5] = test system: Human immunodeficiency virus 1; experiment: Antiviral activity against HIV1 NL4.3 infected in MAGIC-5B cells after 48 hrs by beta-galactosidase reporter gene assay; type: functional, organism-based; conditions: Human immunodeficiency virus 1, NL4.3, 48 h
How it was run: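 MAGIC-5B indicator cells (beta-galactosidase under the HIV-1 LTR), 8×10^4 per well, were exposed to these supernatants. After 48 h, ONPG hydrolysis was read in lysates and normalised to total protein.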

[6] = test system: Human immunodeficiency virus 1; experiment: Antiviral activity against HIV1 NL4.3 infected in 293T cells assessed as spherical core at 5 ug/ml after 2 days by electron microscopic analysis; type: functional, organism-based
[7] = test system: Human immunodeficiency virus 1; experiment: Binding affinity to HIV1 NL4.3 CA-SP1 at 550 uM by chemical shift pertubation NMR analysis
How it was run: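 2D 1H-1H NOESY of CA-SP1-NC peptide (250 uM) with and without ligand (550 uM). pH 3.8 in H2O/TFE 70/30 (to prevent aggregation) with 1% DMSO-d6. Spectral width 5296.6 Hz, excitation-sculpting water suppression, 250 ms NOE mixing time. Chemical-shift perturbation of the wild-type junction plotted per residue.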

[8] = Ratio of compound selectivity index to bevirimat selectivity index for HIV1 NL4.3 over human MAGIC-5B cells
[9] = test system: Human immunodeficiency virus; experiment: Antiviral activity against HIV infected in H9 cells; type: functional, organism-based; conditions: Human immunodeficiency virus 1, H9

| SMILES | inhibition (293T) | Ratio CC50/IC50 [1] | Activity [2] | Activity [3] | CC50 at 48 h [4] | IC50 [5] | Activity [6] | Activity [7] | Ratio [8] | EC50 [9] |
| --- | --- | --- | --- | --- | --- | --- | --- | --- | --- | --- |
| C=C(C)[C@@H]1CC[C@]2(C(=O)O)CC[C@]3(C)[C@H](CC[C@@H]4[C@@]5(C)CC[C@H](O)C(C)(C)[C@@H]5CC[C@]43C)[C@@H]12 [BETULINIC ACID] | inactive | 0.85 | inactive | inactive | 4.52 µM | 5.32 µM | inactive | – | – | – |
| C=C(C)[C@@H]1CC[C@]2(C(=O)NCC(=O)O)CC[C@]3(C)[C@H](CC[C@@H]4[C@@]5(C)CC[C@H](OC(=O)CC(C)(C)C(=O)O)C(C)(C)[C@@H]5CC[C@]43C)[C@@H]12 | Active | 309.37 | Active | Active | 49.5 µM | 0.16 µM | Active | – | – | – |
| C=C(C)[C@@H]1CC[C@]2(C(=O)N[C@@H](CCCCN)C(=O)O)CC[C@]3(C)[C@H](CC[C@@H]4[C@@]5(C)CC[C@H](OC(=O)CC(C)(C)C(=O)O)C(C)(C)[C@@H]5CC[C@]43C)[C@@H]12 | inactive | 11.24 | inactive | inactive | 48.7 µM | 4.33 µM | inactive | – | – | – |
| C=C(C)[C@@H]1CC[C@]2(C(=O)N[C@@H](CCCCNC(=O)OC(C)(C)C)C(=O)O)CC[C@]3(C)[C@H](CC[C@@H]4[C@@]5(C)CC[C@H](OC(=O)CC(C)(C)C(=O)O)C(C)(C)[C@@H]5CC[C@]43C)[C@@H]12 | Active | 199.41 | Active | Active | 33.9 µM | 0.17 µM | Active | – | – | – |
| C=C(C)[C@@H]1CC[C@]2(C(=O)NCCN)CC[C@]3(C)[C@H](CC[C@@H]4[C@@]5(C)CC[C@H](OC(=O)CC(C)(C)C(=O)O)C(C)(C)[C@@H]5CC[C@]43C)[C@@H]12 | Active | 2118.75 | Active | Active | 33.9 µM | 0.016 µM | Active | Active | 2 | – |
| C=C(C)[C@@H]1CC[C@]2(C(=O)O)CC[C@]3(C)[C@H](CC[C@@H]4[C@@]5(C)CC[C@H](OC(=O)CC(C)(C)C(=O)O)C(C)(C)[C@@H]5CC[C@]43C)[C@@H]12 [BEVIRIMAT] | Active | – | Active | Active | – | – | Active | – | – | > 0.00035 µM |
| C=C(C)[C@@H]1CC[C@]2(C(=O)NCCC(=O)O)CC[C@]3(C)[C@H](CC[C@@H]4[C@@]5(C)CC[C@H](OC(=O)CC(C)(C)C(=O)O)C(C)(C)[C@@H]5CC[C@]43C)[C@@H]12 | Active | 411.01 | Active | Active | 48.5 µM | 0.118 µM | Active | – | – | – |
